{
  "source": "ChEMBL document CHEMBL4196162",
  "about": "“Target-Directed Self-Assembly of Homodimeric Drugs Against β-Tryptase” (ACS Med Chem Lett, 2018)",
  "key": {"[1]": {"assay": "Inhibition of recombinant human lung beta-tryptase using N-tert-butoxycarbonyl-Gln-Ala-Arg-AMC as substrate incubated for 3 hrs followed by substrate addition measured every 30 secs for 15 mins in presence of 10 pM of tryptase", "how_it_was_run": "(§1)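 Purified tryptase tested at several enzyme concentrations. IC50 from nonlinear regression with no Hill slope constraint.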"}, "[2]": {"assay": "Inhibition of recombinant human lung beta-tryptase using N-tert-butoxycarbonyl-Gln-Ala-Arg-AMC as substrate incubated for 3 hrs followed by substrate addition measured every 30 secs for 15 mins in presence of 100 pM of tryptase", "how_it_was_run": "as §1"}, "[3]": {"assay": "Inhibition of recombinant human lung beta-tryptase using N-tert-butoxycarbonyl-Gln-Ala-Arg-AMC as substrate incubated for 3 hrs followed by substrate addition measured every 30 secs for 15 mins in presence of 1 nM of tryptase", "how_it_was_run": "as §1"}, "[4]": {"assay": "Inhibition of beta-tryptase in human HMC1 cells assessed as decrease in A23187-induced degranulation in supernatant incubated for 2 hrs followed by A23187 addition measured after 1 hr", "format": "cell-based", "how_it_was_run": "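Cultured HMC1 human mast cells exposed to inhibitor (10 nM to 100 μM) for 2 h, then degranulated with 1 μM A23187 in PBS. After 1 h, supernatant tested for tryptase activity. IC50 and SEM from nonlinear regression with unconstrained Hill slope.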"}, "[5]": {"assay": "Inhibition of beta-tryptase in human HMC1 cells assessed as decrease in A23187-induced degranulation in cell lysates incubated for 2 hrs followed by A23187 addition measured after 1 hr", "format": "cell-based", "how_it_was_run": "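HMC1 human mast cell lysates tested for tryptase activity in the presence of inhibitor. IC50 and SEM from nonlinear regression with unconstrained Hill slope.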"}, "Homo sapiens": {"species_on_record": "Homo sapiens", "assay": "Reversal inhibition of recombinant human lung beta-tryptase assessed as recovery of enzymatic activity at 10 uM using N-tert-butoxycarbonyl-Gln-Ala-Arg-AMC as substrate measured over 216 hrs"}},
  "note": "Active and inactive are the calls of the source. The calls are words filed in the database; no cut-off is given here.",
  "data": [
    {"compound": "NCc1cccc(C2CCN(C(=O)c3cccc(NC(=O)C(O)C4(O)CCC4)c3)CC2)c1", "note": "(stereo unspecified)", "values": [
      {"measurement": "IC50", "setting": "[1]", "value": 0.64, "unit": "µM"},
      {"measurement": "IC50", "setting": "[2]", "value": 0.17, "unit": "µM"},
      {"measurement": "IC50", "setting": "[3]", "value": 8.1, "unit": "µM"},
      {"measurement": "IC50", "setting": "[4]", "value": 137, "unit": "µM"},
      {"measurement": "IC50", "setting": "[5]", "value": 21.8, "unit": "µM"},
      {"measurement": "inhibition", "setting": "Homo sapiens", "value": "Active"}
    ]}
  ]
}
